By viability is commonly meant a read-out of living cells in per cent, often relative to untreated cells. One may read the inhibition as the relative decrease from the control value, in per cent.

The values that follow come from PubChem BioAssay.

Calls of active or inactive are those of the source.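 Rule for the calls, unless noted: active = viability loss from added drug above about 55%, and viability with drug at most 40%, in both replicates (limit read from the data, passing the limit was not always enough); inconclusive = both conditions met in only one replicate; inactive = neither replicate meets both conditions.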

Assay [1] in a line: Her2 expression decrease, cell viability multiplex – SKBR3 breast tumor cells, AlphaScreen, ATP viability, primary screen (AID 461;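 active = Her2 level under about 52% in both replicate screens, with viability over 70% of control, limit read from the data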;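 for Her2 level: lower value means less Her2 protein in the cells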;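 for viability: percent of carrier control wells set as 100% viability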). The conditions noted are these: SKBR3 Her2 protein level, 18-24 h, measured here: SKBR3 viability, ATP luminescence, at 10 µM. On the technique in general: Alpha assays give light when donor and acceptor beads are brought close together.
Assay [2] concerns the target Receptor tyrosine-protein kinase erbB-2 (Homo sapiens) (UniProt P04626). The description is as above. The conditions noted are these: 18-24 h, at 10 µM, stronger effect = lower value.
Assay [3] can be described thus: reduced viability of SK-BR-3 breast cancer cells – cell-based, 24 h, human, pilot screen (AID 572;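 active = viability at or below 10% of carrier control in both of two separate runs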;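 note: compound exposure lasted between 18 and 24 h rather than exactly 24 h; 100% = carrier-treated control wells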). The conditions noted are these: SK-BR-3 viability, CellTiter-Glo luminescence, at 10 µM, stronger effect = lower value. (Cellular ATP, detected with luciferase, serves as a proxy for viable cell number.)
A short description of assay [4]: H69AR cell proliferation blockers – human, duplicate replicates, primary screen (AID 580;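 active = viability at or under a set limit in both replicates, limit being median viability minus 3 SD, cut at about 48% in these data, passing the limit was not always enough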;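 note: 100% = mean luminescence of untreated wells and 0% = no signal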). The conditions noted are these: H69AR lung tumor cells viability, ATP luminescence, 72 h; at 10 µM; stronger effect = lower value.
Assay [5] is described as follows: MRP1 drug-resistance reversers in H69AR cells – cell-based, doxorubicin co-treatment, pilot screen (AID 601). Conditions: CellTiter-Glo, 72 h, at 10 µM; for differential viability (reversal): stronger effect = higher value.
Assay [6] is described as follows: yeast transport mutant growth inhibition pilot in 384-well plates, post-Golgi transport modulator project (AID 636; in the data active = inhibition above about 31%). The conditions noted are these: absorbance 615 nm, about 18 h, stronger effect = higher value.
Assay [7] is described as follows: growth suppression of yeast trafficking mutant, preliminary HTS, modulators of trafficking downstream of Golgi apparatus project, 1536-format plate, OD 615 nm (AID 637; in the data active = inhibition above about 30%). The conditions noted are these: yeast transport mutant growth, absorbance 615 nm, 18 h; stronger effect = higher value.
Assay [8] is described as follows: HUVEC growth inhibition – cell-based, human, primary screen (AID 575;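 active = viability at or below 30% in both replicate assays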;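 note: 100% = median of untreated cell wells with 0.1% DMSO on each plate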). The conditions noted are these: HUVEC proliferation, CellTiter-Glo luminescence, 72 h; at 10 µM; stronger effect = lower value. The gist of the method: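 System: primary human umbilical vein endothelial cells; Quantity: 1250 endothelial cells in each well; Buffer or medium: supplemented EBM, 2% fetal bovine serum; Doses: one dose, 10 µM final, 0.1% DMSO; Incubation: 72 h compound incubation; Technique: ATP-based CellTiter-Glo luminescent read; Evaluation: percent of median DMSO-control luminescence; Controls: vehicle and MePR control wells.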

[9] abbreviates: H69AR cells + 2 uM doxorubicin, measured here: viability with 2 uM doxorubicin, stronger effect = lower value.
Where [10] appears, read: H69AR cells, compound alone cytotoxicity.

Chain of Receptor tyrosine-protein kinase erbB-2 (Homo sapiens) (P04626 whole entry, looked up): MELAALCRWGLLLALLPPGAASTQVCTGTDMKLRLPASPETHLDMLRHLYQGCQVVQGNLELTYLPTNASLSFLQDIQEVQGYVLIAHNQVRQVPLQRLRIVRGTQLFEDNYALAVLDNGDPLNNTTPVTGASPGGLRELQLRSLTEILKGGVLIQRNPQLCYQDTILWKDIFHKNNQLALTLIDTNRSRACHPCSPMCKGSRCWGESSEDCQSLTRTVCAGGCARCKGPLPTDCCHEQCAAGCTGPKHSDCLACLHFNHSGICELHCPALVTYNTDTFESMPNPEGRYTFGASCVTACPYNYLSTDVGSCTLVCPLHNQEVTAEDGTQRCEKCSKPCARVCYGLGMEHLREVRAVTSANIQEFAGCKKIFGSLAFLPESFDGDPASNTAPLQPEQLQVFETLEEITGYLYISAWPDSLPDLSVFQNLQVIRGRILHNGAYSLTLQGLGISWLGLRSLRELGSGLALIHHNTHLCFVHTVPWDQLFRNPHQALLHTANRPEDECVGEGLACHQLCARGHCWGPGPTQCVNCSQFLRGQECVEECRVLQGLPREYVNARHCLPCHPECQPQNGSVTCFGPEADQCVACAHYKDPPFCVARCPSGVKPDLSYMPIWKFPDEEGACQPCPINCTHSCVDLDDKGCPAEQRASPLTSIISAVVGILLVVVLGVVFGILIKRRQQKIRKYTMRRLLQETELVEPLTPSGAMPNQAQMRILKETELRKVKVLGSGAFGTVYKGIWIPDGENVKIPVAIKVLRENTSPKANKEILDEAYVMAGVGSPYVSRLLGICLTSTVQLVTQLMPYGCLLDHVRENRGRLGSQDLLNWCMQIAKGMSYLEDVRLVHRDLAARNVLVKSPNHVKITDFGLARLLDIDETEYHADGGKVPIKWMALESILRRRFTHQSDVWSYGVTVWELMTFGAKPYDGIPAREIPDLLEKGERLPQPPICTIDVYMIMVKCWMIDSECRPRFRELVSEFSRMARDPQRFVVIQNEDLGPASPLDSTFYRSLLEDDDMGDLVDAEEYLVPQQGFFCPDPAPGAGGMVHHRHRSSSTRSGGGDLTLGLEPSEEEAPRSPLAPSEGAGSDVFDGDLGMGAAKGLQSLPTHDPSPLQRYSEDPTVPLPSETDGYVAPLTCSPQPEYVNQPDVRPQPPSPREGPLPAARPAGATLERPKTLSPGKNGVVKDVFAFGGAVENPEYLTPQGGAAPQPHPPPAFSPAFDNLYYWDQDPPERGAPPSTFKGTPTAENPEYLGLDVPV

As for `Cc1cc(O)c(-c2cc(C(=O)Nc3ccc(S(=O)(=O)N4CCOCC4)cc3)[nH]n2)cc1C`, the viability in assay [1] was 120%; in assay [3], 120% (inactive); in assay [4] it was 37.6% (active); in assay [5] (setting [9]), 59.2%; in assay [5] (setting [10]), 37.6%. Also, in assay [2], the Her2 level was 41% (active). In addition, in assay [5] (H69AR cells + 2 uM doxorubicin), the differential viability (reversal) is -21.6% (inactive). Besides, the inhibition in assay [6] is -5.14% (inactive); in assay [7], -5.08% (inactive).
Turning to `O=C(O)CCc1cc(I)c(Oc2ccc(O)c(I)c2)c(I)c1`, the viability was 104% in assay [1]; 104% (inactive) in assay [3]; 102% (inactive) in assay [4]; 98.8% in assay [5] (setting [9]); 102% in assay [5] (setting [10]). Besides, the Her2 level in assay [2] is 76.5% (inactive). In addition, in assay [5] (H69AR cells + 2 uM doxorubicin), the differential viability (reversal) was 3.29% (inactive).
For `C=CCSC1=C(C#N)C(c2ccccc2C)CC(=O)N1` (centres undefined), the viability is 95.5% in assay [1]; 95.5% (inactive) in assay [3]; 89% (inactive) in assay [8]; 10.6% in assay [5] (setting [9]); 10.1% in assay [5] (setting [10]). In assay [2], the Her2 level is 99% (inactive). The differential viability (reversal) in assay [5] (H69AR cells + 2 uM doxorubicin) is -0.42% (inactive). For the same molecule, the inhibition in assay [6] was -2.21% (inactive); in assay [7] it was -2.38% (inactive).
Consider `Nc1ncnc2oc(-c3ccco3)c(-c3ccco3)c12`, for which the viability in assay [1] was 96.5%; in assay [3], 96.5% (inactive); in assay [4] it was 75.7% (inactive); in assay [5] (setting [9]), 68.4%; in assay [5] (setting [10]) it was 75.7%. Also, the Her2 level in assay [2] is 77% (inactive). Moreover, in assay [5] (H69AR cells + 2 uM doxorubicin), the differential viability (reversal) was 7.29% (inactive). In addition, the inhibition in assay [6] is -0.13% (inactive); in assay [7], -4.03% (inactive).
Consider `CC(C)C[C@H]1C(=O)N2CCC[C@H]2[C@]2(O)O[C@](NC(=O)[C@@H]3C=C4c5cccc6[nH]c(Br)c(c56)CC4N(C)C3)(C(C)C)C(=O)N12` (some centres undefined), for which the viability in assay [1] is 138%; in assay [3], 138% (inactive); in assay [4], 84.2% (inactive); in assay [5] (setting [9]), 72.4%; in assay [5] (setting [10]), 84.2%. Also, the Her2 level in assay [2] was 71% (inactive). In addition, the differential viability (reversal) in assay [5] (H69AR cells + 2 uM doxorubicin) was 11.8% (inactive).
`O=C(NC1CCCCC1)C(c1ccccc1)N(Cc1ccco1)C(=O)Cn1cnc2ccccc21` (centres undefined): the viability in assay [1] was 102%; in assay [3] it was 102% (inactive); in assay [4], 78.3% (inactive); in assay [5] (setting [9]) it was 70.1%; in assay [5] (setting [10]), 78.3%. Also, the Her2 level in assay [2] was 90% (inactive). The differential viability (reversal) in assay [5] (H69AR cells + 2 uM doxorubicin) is 8.18% (inactive). Moreover, the inhibition was -5.33% (inactive) in assay [6] and -4.92% (inactive) in assay [7].
Regarding `C/C(Cl)=C/Cn1c(SCc2ccc(Cl)cc2)nc2c1c(=O)[nH]c(=O)n2C`, the viability was 102% in assay [1]; 102% (inactive) in assay [3]; 78.8% (inactive) in assay [8]; 60.4% in assay [5] (setting [9]); 54.3% in assay [5] (setting [10]). Moreover, the Her2 level in assay [2] was 110% (inactive). Besides, the differential viability (reversal) in assay [5] (H69AR cells + 2 uM doxorubicin) was -6.12% (inactive). Further, the inhibition was -1.33% (inactive) in assay [6] and -7.1% (inactive) in assay [7].
Turning to `Clc1ccc(Cl)c(-c2nn3c(COc4ccccc4)nnc3s2)c1`, the viability in assay [1] was 96%; in assay [3], 96% (inactive); in assay [4], 72.9% (inactive); in assay [5] (setting [9]) it was 71.9%; in assay [5] (setting [10]), 72.9%. Besides, the Her2 level in assay [2] is 69% (inactive). In addition, the differential viability (reversal) in assay [5] (H69AR cells + 2 uM doxorubicin) was 1.02% (inactive). The figures for the inhibition in assay [6] and in assay [7] were -5.07% (inactive) and 5.32% (inactive), respectively.
With `Cc1ccc2nc(NC(=O)C3CCN(S(=O)(=O)c4cccc5nsnc45)CC3)sc2c1`, the viability in assay [1] was 85.5%; in assay [3], 85.5% (inactive); in assay [8], 42.8% (inactive); in assay [5] (setting [9]), 76.5%; in assay [5] (setting [10]) it was 65.8%. The Her2 level in assay [2] was 63.5% (inactive). For the same molecule, the differential viability (reversal) in assay [5] (H69AR cells + 2 uM doxorubicin) is -10.7% (inactive). Moreover, the inhibition in assay [6] is -5.07% (inactive); in assay [7], 10.3% (inactive).
`Cc1cccc(NC(=O)c2cc(NC(=O)c3ccco3)ccc2N2CCCCC2)c1`: the viability in assay [1] is 85%; in assay [3], 85% (inactive); in assay [4], 65.9% (inactive); in assay [5] (setting [9]), 48%; in assay [5] (setting [10]), 65.9%. In assay [2], the Her2 level is 80.5% (inactive). For the same molecule, the differential viability (reversal) in assay [5] (H69AR cells + 2 uM doxorubicin) was 17.8% (inactive). Besides, the values for the inhibition in assay [6] and in assay [7] were -4.4% (inactive) and 2.46% (inactive), respectively.
As for `O=C(CC(=O)c1cc(Cl)ccc1O)c1ccccc1`, the viability is 131% in assay [1]; 131% (inactive) in assay [3]; 11.4% (active) in assay [4]; 21% in assay [5] (setting [9]); 11.4% in assay [5] (setting [10]). For the same molecule, in assay [2], the Her2 level is 89% (inactive). The differential viability (reversal) in assay [5] (H69AR cells + 2 uM doxorubicin) is -9.6% (inactive). Also, the inhibition in assay [6] is 94.7% (active); in assay [7] it was 61.3% (active).
On to `Cc1[nH]nc(N=CC2=C(O)CC(C)(C)CC2=O)c1-c1ccc(Cl)cc1`, for which the viability was 94.5% in assay [1]; 94.5% (inactive) in assay [3]; 79.4% (inactive) in assay [8]; 38.9% in assay [5] (setting [9]); 40.1% in assay [5] (setting [10]). Also, in assay [2], the Her2 level was 94.5% (inactive). In assay [5] (H69AR cells + 2 uM doxorubicin), the differential viability (reversal) is 1.14% (inactive). Also, the results for the inhibition in assay [6] and in assay [7] were 6.8% (inactive) and 6.83% (inactive), respectively.
Consider `COc1cc2c(N3CCOCC3)cc(O)c(CC(=O)Nc3ccccc3)c2cc1OC`, for which the viability was 90.5% in assay [1]; 90.5% (inactive) in assay [3]; 75.3% (inactive) in assay [4]; 89.3% in assay [5] (setting [9]); 75.3% in assay [5] (setting [10]). The Her2 level in assay [2] was 98.5% (inactive). For the same molecule, the differential viability (reversal) in assay [5] (H69AR cells + 2 uM doxorubicin) was -14% (inactive). Further, the figures for the inhibition in assay [6] and in assay [7] were -5.32% (inactive) and -6.89% (inactive), respectively.
In the case of `CCOC(=O)C1=C(N)c2ccccc2CC1C(C)C` (centres undefined), the viability in assay [1] is 85.5%; in assay [3] it was 85.5% (inactive); in assay [4] it was 72% (inactive); in assay [5] (setting [9]), 76.1%; in assay [5] (setting [10]) it was 72%. In addition, in assay [2], the Her2 level was 78% (inactive). Moreover, the differential viability (reversal) in assay [5] (H69AR cells + 2 uM doxorubicin) was -4.15% (inactive). Moreover, the inhibition was -5.34% (inactive) in assay [6] and -1.9% (inactive) in assay [7].
On to `CCOC(=O)c1c(C)oc2c1c(C(c1ccncc1)N1CCOCC1)c(O)c1ccccc12` (centres undefined), for which the viability in assay [1] is 104%; in assay [3], 104% (inactive); in assay [8], 9.39% (active); in assay [5] (setting [9]), 6.38%; in assay [5] (setting [10]), 1.11%. The Her2 level in assay [2] was 85% (inactive). For the same molecule, the differential viability (reversal) in assay [5] (H69AR cells + 2 uM doxorubicin) is -5.27% (inactive). The inhibition in assay [6] was -0.13% (inactive); in assay [7] it was -3.49% (inactive).
For `COc1ccc(CNc2oc(COc3ccccc3Cl)nc2C#N)cc1`, the viability in assay [1] is 84%; in assay [3] it was 84% (inactive); in assay [4], 87.3% (inactive); in assay [5] (setting [9]), 92.1%; in assay [5] (setting [10]) it was 87.3%. The Her2 level in assay [2] was 68.5% (inactive). In addition, the differential viability (reversal) in assay [5] (H69AR cells + 2 uM doxorubicin) was -4.78% (inactive). Also, the inhibition was 0.26% (inactive) in assay [6] and 14.1% (inactive) in assay [7].
On to `CN(C)CC(O)COc1ccc(-c2ccc(C#N)cc2)cc1` (centres undefined), for which the viability in assay [1] is 79.5%; in assay [3] it was 79.5% (inactive); in assay [4], 96% (inactive); in assay [5] (setting [9]) it was 81.8%; in assay [5] (setting [10]), 96%. The Her2 level in assay [2] was 109% (inactive). Besides, the differential viability (reversal) in assay [5] (H69AR cells + 2 uM doxorubicin) was 14.3% (inactive). The values for the inhibition in assay [6] and in assay [7] were 0.27% (inactive) and -6.61% (inactive), respectively.
